According to ChEMBL document CHEMBL1144020, “Development of prodrug 4-chloro-3-(5-methyl-3-{[4-(2-pyrrolidin-1-ylethoxy)phenyl]amino}-1,2,4-benzotriazin-7-yl)phenyl benzoate (TG100801): a topically administered therapeutic candidate in clinical trials for the treatment of age-related macular degeneration” (J Med Chem, 2008):

Assay: Stability at 120 degC after 1 hr
Type: physicochemical
Conditions: read-out: Stability
In short: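 Prodrugs at 0.5% in 0.5% HPMC/5% dextrose, pH 6.7, in closed vials, autoclaved at 120 °C for 1 h. After cooling, percent remaining was assessed by reverse-phase HPLC with diode-array and ELSD detection.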

| remaining at 1 h [%] | SMILES |
| --- | --- |
| 50 | Cc1cc(-c2cc(OC(=O)c3cccnc3)ccc2Cl)cc2nnc(Nc3ccc(OCCN4CCCC4)cc3)nc12 |
| < 20 | CC(=O)Oc1ccc(Cl)c(-c2cc(C)c3nc(Nc4ccc(OCCN5CCCC5)cc4)nnc3c2)c1 |
| 50 | Cc1cc(-c2cc(OC(=O)C(C)C)ccc2Cl)cc2nnc(Nc3ccc(OCCN4CCCC4)cc3)nc12 |
| < 20 | Cc1cc(-c2cc(OC(=O)CN)ccc2Cl)cc2nnc(Nc3ccc(OCCN4CCCC4)cc3)nc12 |
